The subject of test [1] is HL-60. Put plainly: Cytotoxicity against human HL60 cells after 24 hrs by MTT assay. In kind it is functional, cell-based. The settings on record: HL-60, 24 h. Summed up: (§1)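 MTT viability read-out on human cancer cell lines (Ca9-22 gingival, HL60 leukemia, HepG2 hepatoma), run to a previously published protocol.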
Test [2] deals with HepG2. Description: Cytotoxicity against human HepG2 cells after 24 hrs by MTT assay. In kind it is functional, cell-based. The settings on record: HepG2, 24 h. The method in brief:
as §1
On the technique in general: Formazan colour is commonly taken as a measure of viable cells.

Test [3] concerns the target Histone deacetylase 3 (Homo sapiens) (UniProt O15379). Description: Inhibition of HDAC3 in human HL60 cells at 5 to 20 ug/ml after 24 hrs by Western blotting analysis. In kind it is cell-based. The settings on record: HL-60. The method in brief:
(§2)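 Cells lysed for 30 min in RIPA buffer (PBS, 1% NP-40, 0.5% deoxycholate, 0.1% SDS, 1 mM orthovanadate, 100 μg/mL PMSF, 30 μg/mL aprotinin), then spun at 20000g for 30 min. Supernatant protein quantified by Bio-Rad assay. Equal protein run on 7.5, 10 or 12% SDS-PAGE, transferred to PVDF, blocked 1 h in 5% nonfat milk in TBST.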
A general note: Immunoblotting shows a protein as a band on a membrane.

For test [4], the target named is Histone deacetylase 1 (Homo sapiens) (UniProt Q13547). Put plainly: Inhibition of HDAC1 in human HL60 cells at 5 to 20 ug/ml after 24 hrs by Western blotting analysis. In kind it is cell-based. The settings on record: HL-60. Summed up:
as §2

In test [5] the test system is HL-60. Put plainly: Induction of apoptosis in human HL60 cells assessed as PARP cleavage by Western blotting analysis. In kind it is functional, cell-based. The method in brief:
as §2

Test [6] concerns HL-60. Description: Induction of apoptosis in human HL60 cells assessed as increase in Bax expression by Western blotting analysis. In kind it is functional, cell-based. Summed up: as §2
Test [7] deals with Ca9-22. Put plainly: Cytotoxicity against human Ca9-22 cells after 24 hrs by MTT assay. In kind it is functional, cell-based. The settings on record: Ca9-22, 24 h. Summed up:
as §1

In test [8] the target is T1, Protein deacetylase HDAC6 (Homo sapiens) (UniProt Q9UBN7).
T1 sequence (whole entry): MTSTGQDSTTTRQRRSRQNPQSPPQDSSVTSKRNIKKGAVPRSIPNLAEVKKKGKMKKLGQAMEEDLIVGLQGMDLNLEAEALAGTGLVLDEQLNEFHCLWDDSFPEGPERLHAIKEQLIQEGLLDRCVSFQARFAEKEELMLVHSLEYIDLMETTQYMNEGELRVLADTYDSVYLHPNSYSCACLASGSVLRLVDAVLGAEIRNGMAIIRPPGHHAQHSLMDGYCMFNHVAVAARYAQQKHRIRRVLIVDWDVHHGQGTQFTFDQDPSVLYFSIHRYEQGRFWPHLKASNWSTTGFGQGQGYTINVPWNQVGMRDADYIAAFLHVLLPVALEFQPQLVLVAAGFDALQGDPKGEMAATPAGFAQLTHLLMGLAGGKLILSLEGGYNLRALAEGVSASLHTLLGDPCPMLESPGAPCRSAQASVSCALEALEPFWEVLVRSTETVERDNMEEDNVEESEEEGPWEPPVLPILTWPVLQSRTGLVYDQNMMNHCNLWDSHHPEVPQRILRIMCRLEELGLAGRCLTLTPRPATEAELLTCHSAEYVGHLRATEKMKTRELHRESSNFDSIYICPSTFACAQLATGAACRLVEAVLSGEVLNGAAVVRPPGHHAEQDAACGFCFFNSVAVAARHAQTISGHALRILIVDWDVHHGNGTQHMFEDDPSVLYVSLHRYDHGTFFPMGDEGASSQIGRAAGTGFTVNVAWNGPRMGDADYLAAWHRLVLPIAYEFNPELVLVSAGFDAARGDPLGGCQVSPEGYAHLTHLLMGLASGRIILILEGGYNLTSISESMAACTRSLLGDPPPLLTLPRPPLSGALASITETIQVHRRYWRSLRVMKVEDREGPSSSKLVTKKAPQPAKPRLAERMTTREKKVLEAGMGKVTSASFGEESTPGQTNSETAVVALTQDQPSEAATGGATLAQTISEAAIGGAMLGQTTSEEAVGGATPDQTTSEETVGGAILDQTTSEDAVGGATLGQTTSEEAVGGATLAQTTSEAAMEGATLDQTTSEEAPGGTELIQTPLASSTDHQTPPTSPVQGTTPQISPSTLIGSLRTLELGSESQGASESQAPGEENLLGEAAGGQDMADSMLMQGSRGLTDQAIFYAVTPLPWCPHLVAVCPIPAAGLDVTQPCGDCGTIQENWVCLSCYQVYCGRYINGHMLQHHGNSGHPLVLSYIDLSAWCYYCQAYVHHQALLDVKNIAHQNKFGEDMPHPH
Put plainly: Inhibition of HDAC6 in human HL60 cells at 5 to 20 ug/ml after 24 hrs by Western blotting analysis. In kind it is cell-based. The settings on record: HL-60. Summed up:
as §2

Test [9] addresses Histone deacetylase 4 (Homo sapiens) (UniProt P56524). Put plainly: Inhibition of HDAC4 in human HL60 cells at 5 to 20 ug/ml after 24 hrs by Western blotting analysis. In kind it is cell-based. The settings on record: HL-60. Summed up:
as §2

In test [10] the target is Histone deacetylase 5 (Homo sapiens) (UniProt Q9UQL6). Put plainly: Inhibition of HDAC5 in human HL60 cells at 5 to 20 ug/ml after 24 hrs by Western blotting analysis. In kind it is cell-based. The settings on record: HL-60. Summed up:
as §2

In test [11] the test system is HL-60. Put plainly: Effect on Bcl2 expression in human HL60 cells by Western blotting analysis. In kind it is functional, cell-based. The method in brief:
as §2

Test [12] addresses Histone deacetylase (Homo sapiens) (UniProt Q13547+O15379+Q9UBN7+Q92769+Q9UQL6+Q8WUI4+Q9BY41+Q96DB2+P56524+Q9UKV0+Q969S8). The settings on record: HL-60, at 20 µg/mL.

≈ marks a conversion by molar mass, not a printed value. Calls of active or inactive are those of the source. The rule behind the calls is not given here.

Sequence of Histone deacetylase 3 (Homo sapiens) (O15379 whole entry): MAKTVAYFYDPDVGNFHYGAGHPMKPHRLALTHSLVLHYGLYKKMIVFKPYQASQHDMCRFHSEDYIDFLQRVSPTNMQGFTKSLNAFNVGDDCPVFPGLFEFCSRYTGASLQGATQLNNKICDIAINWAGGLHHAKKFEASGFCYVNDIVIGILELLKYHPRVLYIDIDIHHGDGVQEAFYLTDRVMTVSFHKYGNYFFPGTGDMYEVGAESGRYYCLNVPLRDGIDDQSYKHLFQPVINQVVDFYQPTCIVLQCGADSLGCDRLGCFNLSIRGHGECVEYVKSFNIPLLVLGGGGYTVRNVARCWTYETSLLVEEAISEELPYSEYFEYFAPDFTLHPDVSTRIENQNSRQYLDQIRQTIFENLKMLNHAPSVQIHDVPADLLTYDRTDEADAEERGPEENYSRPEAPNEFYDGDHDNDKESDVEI
Sequence of Histone deacetylase 5 (Homo sapiens) (Q9UQL6 whole entry): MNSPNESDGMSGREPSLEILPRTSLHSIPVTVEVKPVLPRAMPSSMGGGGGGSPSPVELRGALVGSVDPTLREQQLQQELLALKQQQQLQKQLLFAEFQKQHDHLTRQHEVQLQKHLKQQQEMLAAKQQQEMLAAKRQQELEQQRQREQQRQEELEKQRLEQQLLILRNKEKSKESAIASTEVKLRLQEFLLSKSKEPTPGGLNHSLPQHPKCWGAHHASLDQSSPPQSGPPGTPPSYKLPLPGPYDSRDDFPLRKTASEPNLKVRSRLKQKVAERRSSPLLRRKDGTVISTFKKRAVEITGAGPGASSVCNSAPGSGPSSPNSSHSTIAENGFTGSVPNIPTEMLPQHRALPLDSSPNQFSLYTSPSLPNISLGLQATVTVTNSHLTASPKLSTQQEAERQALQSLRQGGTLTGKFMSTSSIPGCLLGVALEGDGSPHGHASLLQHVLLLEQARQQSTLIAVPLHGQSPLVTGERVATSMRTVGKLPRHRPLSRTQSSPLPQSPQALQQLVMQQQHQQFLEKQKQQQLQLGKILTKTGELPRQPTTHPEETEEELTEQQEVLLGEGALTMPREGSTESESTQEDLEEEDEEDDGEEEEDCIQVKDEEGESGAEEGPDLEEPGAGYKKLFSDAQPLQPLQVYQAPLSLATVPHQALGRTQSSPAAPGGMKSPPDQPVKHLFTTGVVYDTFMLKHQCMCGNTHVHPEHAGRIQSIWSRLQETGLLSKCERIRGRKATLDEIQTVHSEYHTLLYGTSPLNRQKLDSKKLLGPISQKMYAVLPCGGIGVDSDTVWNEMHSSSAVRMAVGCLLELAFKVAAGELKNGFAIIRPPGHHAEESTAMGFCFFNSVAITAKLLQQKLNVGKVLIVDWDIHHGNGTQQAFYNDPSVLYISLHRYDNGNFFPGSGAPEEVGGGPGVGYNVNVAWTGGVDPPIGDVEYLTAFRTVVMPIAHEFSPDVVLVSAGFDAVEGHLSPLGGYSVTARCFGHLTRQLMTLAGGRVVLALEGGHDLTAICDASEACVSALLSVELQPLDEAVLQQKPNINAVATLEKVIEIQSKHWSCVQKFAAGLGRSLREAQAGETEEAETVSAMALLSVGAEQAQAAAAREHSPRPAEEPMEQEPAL
Sequence of Histone deacetylase 4 (Homo sapiens) (P56524 whole entry): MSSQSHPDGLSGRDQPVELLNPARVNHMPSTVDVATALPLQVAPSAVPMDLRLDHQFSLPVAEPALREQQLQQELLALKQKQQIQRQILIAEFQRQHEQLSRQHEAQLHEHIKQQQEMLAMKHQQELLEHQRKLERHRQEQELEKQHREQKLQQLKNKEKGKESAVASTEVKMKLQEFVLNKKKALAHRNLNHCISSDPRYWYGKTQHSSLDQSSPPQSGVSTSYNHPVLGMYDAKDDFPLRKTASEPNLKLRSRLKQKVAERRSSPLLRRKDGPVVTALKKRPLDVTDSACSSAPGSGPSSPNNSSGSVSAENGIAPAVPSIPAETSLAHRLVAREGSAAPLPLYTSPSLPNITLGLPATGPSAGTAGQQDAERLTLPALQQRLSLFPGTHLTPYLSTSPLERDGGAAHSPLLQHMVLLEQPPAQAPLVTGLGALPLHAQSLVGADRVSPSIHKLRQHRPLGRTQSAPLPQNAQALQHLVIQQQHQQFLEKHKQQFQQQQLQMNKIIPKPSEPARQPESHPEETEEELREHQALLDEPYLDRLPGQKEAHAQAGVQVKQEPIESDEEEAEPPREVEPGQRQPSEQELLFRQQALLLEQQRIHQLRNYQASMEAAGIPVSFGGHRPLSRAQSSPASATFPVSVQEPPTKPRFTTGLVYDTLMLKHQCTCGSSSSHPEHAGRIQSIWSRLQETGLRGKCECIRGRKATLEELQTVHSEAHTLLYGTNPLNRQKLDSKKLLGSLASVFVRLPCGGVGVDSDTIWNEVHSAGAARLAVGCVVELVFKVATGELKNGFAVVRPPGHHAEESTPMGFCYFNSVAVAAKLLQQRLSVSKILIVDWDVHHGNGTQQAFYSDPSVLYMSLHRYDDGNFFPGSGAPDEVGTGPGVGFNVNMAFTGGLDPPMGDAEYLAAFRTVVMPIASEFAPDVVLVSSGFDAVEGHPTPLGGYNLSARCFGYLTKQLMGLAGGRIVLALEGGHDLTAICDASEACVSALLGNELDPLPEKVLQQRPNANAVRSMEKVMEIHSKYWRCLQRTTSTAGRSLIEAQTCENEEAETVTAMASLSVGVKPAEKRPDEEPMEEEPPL
Sequence of Histone deacetylase 1 (Homo sapiens) (Q13547 whole entry): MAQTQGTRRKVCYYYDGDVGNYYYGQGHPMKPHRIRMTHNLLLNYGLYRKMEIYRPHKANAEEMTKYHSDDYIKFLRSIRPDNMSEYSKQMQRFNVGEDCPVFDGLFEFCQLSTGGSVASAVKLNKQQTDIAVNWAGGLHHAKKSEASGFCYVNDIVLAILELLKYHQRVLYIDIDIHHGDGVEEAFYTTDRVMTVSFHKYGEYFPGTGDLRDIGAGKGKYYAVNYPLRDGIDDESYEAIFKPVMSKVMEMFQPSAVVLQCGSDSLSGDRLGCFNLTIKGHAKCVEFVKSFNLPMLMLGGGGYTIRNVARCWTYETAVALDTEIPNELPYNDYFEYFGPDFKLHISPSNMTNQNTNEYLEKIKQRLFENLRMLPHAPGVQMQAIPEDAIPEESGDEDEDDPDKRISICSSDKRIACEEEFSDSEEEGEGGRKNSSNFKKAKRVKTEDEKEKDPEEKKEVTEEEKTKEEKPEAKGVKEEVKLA

Regarding `CO[C@@H]1C(O)=C2[C@@H]3[C@@H](C)[C@H](C)CC[C@]3(C)CC[C@@]2(C)[C@]2(C)CC[C@@H]3[C@](C)(CCC(=O)[C@@]3(C)CO)[C@@H]12`, the IC50 came to 5.1 µg/mL (≈ 10.5 µM) in test [1] and 7.7 µg/mL (≈ 15.8 µM) in test [2].

For `C[C@H]1[C@H](C)CC[C@]2(C(=O)O)CC[C@]3(C)C(=CC[C@@H]4[C@@]5(C)CC[C@H](O)C(C)(C)[C@@H]5CC[C@]43C)[C@H]12` [URSOLIC ACID], the inhibition entry in test [3], in [4], in test [8], in test [9], in test [10] and in test [12] was “Active” throughout. The outcome in [5] and in test [6] was Active. In addition, the IC50 in test [7] came to 5.9 µg/mL (≈ 12.9 µM); in test [1], 8.7 µg/mL (≈ 19 µM). In [11], the outcome was inactive.

As usually defined, the IC50 is the midpoint of a concentration-inhibition curve.
